# Test results reported in ChEMBL document CHEMBL1138229, “Novel cyano- and amidino-substituted derivatives of styryl-2-benzimidazoles and benzimidazo[1,2-a]quinolines. Synthesis, photochemical synthesis, DNA binding, and antitumor evaluation, part 3” (J Med Chem, 2007).
# Key:
# [1] = system: DNA; assay: Binding affinity to calf thymus DNA by thermal melting temperature assay; type: nucleic-acid assay; conditions: Bos taurus
# Method in brief: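 ct-DNA (as phosphate concentration) in sodium cacodylate buffer pH 7.0, I = 0.05 mol dm-3. Compound/polynucleotide ratio r = 0.3. Absorbance at 260 nm followed against temperature, ligand absorbance subtracted. Tm taken as transition midpoint by first derivative or tangent method. ΔTm = Tm(complex) − Tm(free DNA), averaged over at least two runs, error ±0.5 °C.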
# [2] = system: MCF7; assay: Antitumor activity against human MCF7 cells after 72 hrs by MTT assay; type: functional, cell-based; conditions: MCF7, 72 h
# Method in brief: (§1)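 Cells from ATCC grown as monolayers in DMEM with 10% FBS, 2 mM L-glutamine, penicillin/streptomycin, 5% CO2, 37 °C. Seeded on day 0 at 1 × 10^4/mL (2 × 10^4/mL for MCF-7). Five 10-fold dilutions (10^-8 to 10^-4 mol/L) added, then 72 h exposure. MTT read at 570 nm; percent growth vs time-zero and untreated controls. IC50 by linear regression; quadruplicates, three experiments.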
# [3] = Antiproliferative activity against human […] fibroblast after 72 hrs by MTT assay; type: functional; method in brief: as §1
# [4] = system: HEp-2; assay: Antitumor activity against human Hep2 cells after 72 hrs by MTT assay; type: functional, cell-based; conditions: HEp-2, 72 h; method in brief: as §1
# [5] = system: SW-620; assay: Antitumor activity against human SW620 cells after 72 hrs by MTT assay; type: functional, cell-based; conditions: SW-620, 72 h; method in brief: as §1
# [6] = system: HeLa; assay: Antitumor activity against human HeLa cells after 72 hrs by MTT assay; type: functional, cell-based; method in brief: as §1
# [7] = system: MIA PaCa-2; assay: Antitumor activity against human MiaPaCa2 cells after 72 hrs by MTT assay; type: functional, cell-based; conditions: MIA PaCa-2, 72 h; method in brief: as §1
# [8] = system: NCI-H460; assay: Antitumor activity against human H460 cells after 72 hrs by MTT assay; type: functional, cell-based; conditions: NCI-H460, 72 h; method in brief: as §1
# [9] = system: HeLa; assay: Cell cycle arrest in human HeLa cells assessed as accumulation at S phase after 48 hrs at 5 uM; type: functional
# Method in brief: (§2)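 Cells seeded at 2 × 10^5 per well and incubated overnight before compound at 5 × 10^-6 M. After 24, 48 or 72 h, attached and floating cells were pooled, PBS-washed and fixed in 70% ethanol. RNase A (0.1 µg/µl, 37 °C, 15 min), then propidium iodide 1 µg/mL; flow cytometry of 20 000 events. Results given as percent of cells per phase; significance at p < 0.05.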
# [10] = system: HeLa; assay: Cell cycle arrest in human HeLa cells assessed as accumulation at S phase after 72 hrs at 5 uM; type: functional; method in brief: as §2
# [11] = system: HeLa; assay: Cell cycle arrest in human HeLa cells assessed as accumulation at G2/M phase after 72 hrs at 5 uM; type: functional; method in brief: as §2
# [12] = system: HeLa; assay: Cell cycle arrest in human HeLa cells assessed as accumulation at S phase after 24 hrs at 5 uM; type: functional; method in brief: as §2
# [13] = system: HeLa; assay: Cell cycle arrest in human HeLa cells assessed as accumulation at G0/G1 phase after 48 hrs at 5 uM; type: functional; method in brief: as §2
# [14] = system: HeLa; assay: Cell cycle arrest in human HeLa cells assessed as accumulation at G0/G1 phase after 72 hrs at 5 uM; type: functional; method in brief: as §2
# [15] = system: HeLa; assay: Cell cycle arrest in human HeLa cells assessed as accumulation at G2/M phase after 48 hrs at 5 uM; type: functional; method in brief: as §2
# [16] = system: HeLa; assay: Cell cycle arrest in human HeLa cells assessed as accumulation at G2/M phase after 24 hrs at 5 uM; type: functional; method in brief: as §2
# [17] = system: HeLa; assay: Cell cycle arrest in human HeLa cells assessed as accumulation at G0/G1 phase after 24 hrs at 5 uM; type: functional; method in brief: as §2
# [18] = system: HeLa; assay: Cell cycle arrest in human HeLa cells assessed as accumulation at Sub G1 phase after 48 hrs at 5 uM; type: functional; method in brief: as §2
# [19] = system: HeLa; assay: Cell cycle arrest in human HeLa cells assessed as accumulation at Sub G1 phase after 24 hrs at 5 uM; type: functional; method in brief: as §2
# [20] = system: HeLa; assay: Cell cycle arrest in human HeLa cells assessed as accumulation at Sub G1 phase after 72 hrs at 5 uM; type: functional; method in brief: as §2
SMILES,ΔTm [1] [°C],IC50 [2] [µM],IC50 [3] [µM],IC50 [4] [µM],IC50 [5] [µM],IC50 [6] [µM],IC50 [7] [µM],other results
CC(C)NC(=N)c1ccc2nc(/C=C\c3ccccc3)[nH]c2c1,1.2,33,> 100,81,70,23,84,
COc1cccc2c1C(=O)c1c(O)c3c(c(O)c1C2=O)C[C@@](O)(C(=O)CO)C[C@@H]3O[C@H]1C[C@H](N)[C@H](O)[C@H](C)O1 [DOXORUBICIN],,0.04,,0.04,0.02,0.04,0.02,
N=C(N)c1ccc2nc(/C=C/c3ccccc3Cl)[nH]c2c1,,22,> 100,23,> 100,7.5,> 100,
N=C(NN1CCOCC1)c1ccc2nc(/C=C/c3ccccc3)[nH]c2c1,0.1,14,20,13,12,6,16,
COc1cc([C@@H]2c3cc4c(cc3[C@@H](O[C@@H]3O[C@@H]5CO[C@@H](C)O[C@H]5[C@H](O)[C@H]3O)[C@H]3COC(=O)[C@H]23)OCO4)cc(OC)c1O [ETOPOSIDE],,50,,,20,3,15,
C(=C\c1nc2ccc(C3=NCCN3)cc2[nH]1)/c1ccccc1,1.4,7,21,16,16,4,19,
c1ccc2c(c1)nc1ccc3ccc(C4=NCCN4)cc3n12,3.6,5.3,7.8,2.4,1.4,7,5.6,
Clc1ccccc1/C=C/c1nc2ccc(C3=NCCN3)cc2[nH]1,,5,42,16,14,4,17,
N=C(N)c1ccc2nc(/C=C\c3ccccc3Cl)[nH]c2c1,,38,> 100,29,> 100,20,85,
N=C(N)c1ccc2nc(/C=C\c3ccccc3)[nH]c2c1,-0.5,36,> 100,≥ 100,78,5.4,> 100,
N=C(N)c1ccc2ccc3nc4ccccc4n3c2c1,5.2,4,6.7,4,2.9,4.9,4.5,
N=C(NN1CCOCC1)c1ccc2nc(/C=C/c3ccccc3Cl)[nH]c2c1,,4,7,10,4,3,5,
N#Cc1ccc2c(c1)nc1ccc3ccccc3n12,,21,5,,2,4,7,IC50 [8]: 7 µM
CC(C)NC(=N)c1ccc2nc(/C=C\c3ccccc3Cl)[nH]c2c1,,35,> 100,30,29,19,28,
Clc1ccccc1/C=C\c1nc2ccc(C3=NCCN3)cc2[nH]1,,23,> 100,≥ 100,46,11,62,
N=C(NN1CCOCC1)c1ccc2nc(/C=C\c3ccccc3)[nH]c2c1,1.3,25,22,61,22,13,47,
N=C(N)c1ccc2nc3ccc4ccccc4n3c2c1,3.6,9,74,13,17,5,13,
N#Cc1ccc(/C=C/c2nc3ccccc3[nH]2)cc1,,14,,,23,19,36,IC50 [8]: 20 µM
CC(C)NC(=N)c1ccc2nc3ccc4ccccc4n3c2c1,3.7,4,10,4,3,4,3,
CC(C)NC(=N)c1ccc2nc(/C=C/c3ccccc3Cl)[nH]c2c1,,16,> 100,70,66,10,48,
CC(C)NC(=N)c1ccc2nc(/C=C/c3ccccc3)[nH]c2c1,1.1,9,> 100,≥ 100,> 100,11,> 100,
N#Cc1ccc2nc3ccc4ccccc4n3c2c1,,18,14,,8,0.05,15,IC50 [8]: 13 µM
CC(C)NC(=N)c1ccc2ccc3nc4ccccc4n3c2c1,5,2.2,2.7,1.6,1.6,1.7,8.1,
N=C(NN1CCOCC1)c1ccc2nc(/C=C\c3ccccc3Cl)[nH]c2c1,,14,21,9,15,7,15,
N=C(NN1CCOCC1)c1ccc2ccc3nc4ccccc4n3c2c1,3.2,6.7,17.7,4.7,1.9,7,10,
c1ccc2c(c1)ccc1nc3ccccc3n12,,16,14,15,23,12,18,
N#Cc1ccc2nc(/C=C/c3ccccc3)[nH]c2c1,,4,14,,2.5,2,4,IC50 [8]: 3 µM
Cl.N=C(NN1CCOCC1)c1ccc2nc3ccc4ccccc4n3c2c1,3.2,4,4,2,2,3,2,Activity [9]: 37%; Activity [10]: 39%; Activity [11]: 35%; Activity [12]: 30%; Activity [13]: 36%; Activity [14]: 25%; Activity [15]: 27%; Activity [16]: 34%; Activity [17]: 36%; Activity [18]: 2%; Activity [19]: 3%; Activity [20]: 2%
N=C(N)c1ccc2nc(/C=C/c3ccccc3)[nH]c2c1,0.7,29,> 100,11,15,2,> 100,
